Biological target: T1, His6-Te2FT (Thermosynechococcus vestitus, UniProt Q8DK72)
T1 sequence (Q8DK72 1-293): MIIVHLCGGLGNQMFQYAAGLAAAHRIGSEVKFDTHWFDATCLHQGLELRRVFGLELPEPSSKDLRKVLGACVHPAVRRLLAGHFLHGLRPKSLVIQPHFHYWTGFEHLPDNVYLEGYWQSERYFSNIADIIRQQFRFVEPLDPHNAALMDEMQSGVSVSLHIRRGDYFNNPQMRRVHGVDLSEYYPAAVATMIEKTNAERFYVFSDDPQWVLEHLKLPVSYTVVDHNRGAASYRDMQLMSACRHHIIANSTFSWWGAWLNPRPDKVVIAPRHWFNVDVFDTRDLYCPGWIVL
Experiment: HPLC-based fucosyltransferase kinetics
Assay type: biochemical
Settings: α1–2-fucosyltransferase activity; acceptor; donor GDP-fucose
In short: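 Enzyme is N-His6-tagged Te2FT from the pET15b vector, expressed in E. coli at 16 °C for 20 h with shaking at 120 rpm. It was purified on a Ni2+ column and quantified by bicinchoninic acid assay. Apparent kinetic parameters (kcat, KM, kcat/KM) were determined for α1–2-fucosyltransferase activity. The acceptor was Galβ1–3GlcNAcβ2AA and the donor was GDP-fucose.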

Galβ1–3GlcNAcβ2AA
Km: 790 ± 110 µM

From publication PMC4775349 (Chemical communications (Cambridge, England), 2016)
